Test results published in ChEMBL document CHEMBL2417398, “Synthesis, antileishmanial activity and structure-activity relationship of 1-N-X-phenyl-3-N'-Y-phenyl-benzamidines” (Eur J Med Chem, 2013).

System: Leishmania chagasi
Test: Antileishmanial activity against Leishmania chagasi promastigotes after 24 hrs by cell counting
Type: functional, organism-based
Conditions: not given
How it was run: (§1)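 Promastigotes given drugs in DMSO (at most 1.6% v/v) over 160 to 5 μg/mL for 24 h. Remaining parasites counted in a Neubauer chamber and % inhibition set against DMSO-only and parasite-only controls. IC50 derived by linear regression of % inhibition against log drug concentration.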
For `COc1ccc(/N=C(\Nc2ccc(OC)cc2)c2ccccc2)cc1` [listing 1 of 2 here], the logIC50 was 2.25. `COc1ccc(/C(=N/c2ccccc2)Nc2ccccc2)cc1` [listing 1 of 2 here] showed a logIC50 of 1.91. For `COc1ccc(/N=C(\Nc2ccccc2)c2ccc(OC)cc2)cc1` [listing 1 of 2 here], the logIC50 was 1.95.

Same assay, conditions: Leishmania chagasi, 24 h
Molecule `COc1ccc(/C(=N/c2ccccc2)Nc2ccccc2)cc1` [listing 2 of 2 here] has a logIC50 of 2.76. `COc1ccc(/N=C(\Nc2ccccc2)c2ccc(OC)cc2)cc1` [listing 2 of 2 here] gave a logIC50 of 2.04. `COc1ccc(/N=C(\Nc2ccc(OC)cc2)c2ccccc2)cc1` [listing 2 of 2 here] showed a logIC50 of over 3. For `N=C(N)c1ccc(OCCCCCOc2ccc(C(=N)N)cc2)cc1` [PENTAMIDINE], the logIC50 was 1.76.

System: Leishmania amazonensis
Test: Antileishmanial activity against Leishmania amazonensis MHOM/BR/77/LTB0016 promastigotes after 24 hrs by cell counting
Type: functional, organism-based
Conditions: not given
How it was run: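 L. amazonensis MHOM/BR/77/LTB0016 promastigotes grown at 25 °C in LIT medium with 10% (v/v) heat-inactivated FCS, harvested in late log phase and set to 4 x 10^6 /mL. Drugs in DMSO (up to 1.6% v/v) at 160 to 5 μg/mL for 24 h. Surviving parasites counted in a Neubauer chamber. Inhibition taken against DMSO and untreated controls. IC50 from linear regression of % inhibition versus log concentration.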
`COc1ccc(/N=C(\Nc2ccc(OC)cc2)c2ccccc2)cc1` [listing 1 of 2 here] showed a logIC50 of 2.24. For `COc1ccc(/C(=N/c2ccccc2)Nc2ccccc2)cc1` [listing 1 of 2 here], the logIC50 was 1.85. `COc1ccc(/N=C(\Nc2ccccc2)c2ccc(OC)cc2)cc1` [listing 1 of 2 here] showed a logIC50 of 2.8.

Same assay, conditions: Leishmania amazonensis, MHOM/BR/77/LTB0016, 24 h
With `COc1ccc(/C(=N/c2ccccc2)Nc2ccc(Cl)c([N+](=O)[O-])c2)cc1` the logIC50 was 1.1. With `COc1ccc(/C(=N/c2ccccc2)Nc2ccc(C)cc2)cc1` the logIC50 was 2.42. Work on `COc1ccc(/C(=N/c2ccccc2)Nc2ccc(O)cc2)cc1` yielded a logIC50 of 2.51. In the case of `COc1ccc(/C(=N/c2ccccc2)Nc2ccccc2)cc1` [listing 2 of 2 here], the logIC50 was 1.9. `COc1ccc(/C(=N/c2ccccc2)Nc2ccc(Cl)cc2)cc1` gave a logIC50 of 1.9. For `COc1cccc(/C(=N/c2ccccc2)Nc2ccccc2)c1`, the logIC50 was 2.56. `COc1ccc(/C(=N/c2ccccc2)Nc2cccc(OC)c2)cc1` gave a logIC50 of 1.68. `COc1ccc(/N=C(\Nc2ccccc2)c2ccc(OC)cc2)cc1` [listing 2 of 2 here] showed a logIC50 of 1.82. With `COc1ccc(/N=C(\Nc2ccc(OC)cc2)c2ccccc2)cc1` [listing 2 of 2 here] the logIC50 was 1.62. Work on `COc1ccc(/N=C(\Nc2ccccc2)c2ccccc2)cc1` yielded a logIC50 of 2.8. With `COc1ccc(/C(=N/c2ccccc2)Nc2cccc([N+](=O)[O-])c2)cc1` the logIC50 was 2.59. In the case of `COc1ccc(/C(=N/c2ccccc2)Nc2cccc(O)c2)cc1`, the logIC50 was 2.65. Work on `COc1ccc(/C(=N/c2ccccc2)Nc2cccc(Cl)c2)cc1` yielded a logIC50 of 1.11. For `COc1ccc(/C(=N/c2ccccc2)Nc2cccc(F)c2)cc1`, the logIC50 was 1.62. In the case of `COc1ccc(/C(=N/c2ccccc2)Nc2cccc(C)c2)cc1`, the logIC50 was 2.42. Molecule `COc1ccc(/N=C(\Nc2ccccc2)c2ccc3c(c2)OCO3)cc1` has a logIC50 of 1.6. With `N=C(N)c1ccc(OCCCCCOc2ccc(C(=N)N)cc2)cc1` [PENTAMIDINE] the logIC50 was 1.05. For `COc1ccc(/N=C(\Nc2ccc(OC)cc2)c2ccc(OC)cc2)cc1`, the logIC50 was over 3. For `COc1ccc(/N=C(\Nc2ccccc2)c2cccc(OC)c2)cc1`, the logIC50 was 2.57. For `COc1ccc(/C(=N/c2ccccc2)Nc2ccc(S(N)(=O)=O)cc2)cc1`, the logIC50 was 1.79. `COc1ccc(/C(=N/c2ccccc2)Nc2ccc([N+](=O)[O-])cc2)cc1` showed a logIC50 of 1.22. Work on `COc1ccc(/C(=N/c2ccccc2)Nc2ccc(Br)cc2)cc1` yielded a logIC50 of 1.34. With `COc1ccc(/C(=N/c2ccccc2)Nc2ccc(F)cc2)cc1` the logIC50 was 1.43.

System: not listed separately
Test: Cytotoxicity against macrophages (unknown origin) at 320 ug/ml
Type: cell-based
Conditions: macrophage
`COc1ccc(/N=C(\Nc2ccc(OC)cc2)c2ccccc2)cc1` [listing 1 of 2 here] gave an Activity of 100%. With `COc1ccc(/C(=N/c2ccccc2)Nc2ccccc2)cc1` [listing 1 of 2 here] the Activity was “Non-toxic”. `COc1ccc(/N=C(\Nc2ccccc2)c2ccc(OC)cc2)cc1` [listing 1 of 2 here] gave an Activity of 15%. For `N=C(N)c1ccc(OCCCCCOc2ccc(C(=N)N)cc2)cc1` [PENTAMIDINE], the Activity was 100%.

System: Leishmania braziliensis
Test: Antileishmanial activity against Leishmania braziliensis promastigotes after 24 hrs by cell counting
Type: functional, organism-based
Conditions: not given
How it was run: as §1
`COc1ccc(/N=C(\Nc2ccc(OC)cc2)c2ccccc2)cc1` [listing 1 of 2 here] gave a logIC50 of 2.25. `COc1ccc(/C(=N/c2ccccc2)Nc2ccccc2)cc1` [listing 1 of 2 here] showed a logIC50 of 1.9. Molecule `COc1ccc(/N=C(\Nc2ccccc2)c2ccc(OC)cc2)cc1` [listing 1 of 2 here] has a logIC50 of 1.52.

Same assay, conditions: Leishmania braziliensis, 24 h
Molecule `COc1ccc(/C(=N/c2ccccc2)Nc2ccccc2)cc1` [listing 2 of 2 here] has a logIC50 of 2.05. In the case of `COc1ccc(/N=C(\Nc2ccccc2)c2ccc(OC)cc2)cc1` [listing 2 of 2 here], the logIC50 was 1.42. `COc1ccc(/N=C(\Nc2ccc(OC)cc2)c2ccccc2)cc1` [listing 2 of 2 here] gave a logIC50 of 2.13. With `N=C(N)c1ccc(OCCCCCOc2ccc(C(=N)N)cc2)cc1` [PENTAMIDINE] the logIC50 was 1.36.
